Measurements taken from paper PMC2645915 (Biochemistry, 2008).
Numbering of substitutions follows the chain as printed. Names and notes keep the numbering of the source. Blank lines part the entries; values can stand above or below the molecule they belong to.

Columns and labels:
[1] = molecular target: T1, methionine synthase reductase (MSR), human, I22/S175 background (Homo sapiens, UniProt Q9UBK8); experiment: isothermal titration calorimetry; format: binding
T1 sequence (Q9UBK8 1-698): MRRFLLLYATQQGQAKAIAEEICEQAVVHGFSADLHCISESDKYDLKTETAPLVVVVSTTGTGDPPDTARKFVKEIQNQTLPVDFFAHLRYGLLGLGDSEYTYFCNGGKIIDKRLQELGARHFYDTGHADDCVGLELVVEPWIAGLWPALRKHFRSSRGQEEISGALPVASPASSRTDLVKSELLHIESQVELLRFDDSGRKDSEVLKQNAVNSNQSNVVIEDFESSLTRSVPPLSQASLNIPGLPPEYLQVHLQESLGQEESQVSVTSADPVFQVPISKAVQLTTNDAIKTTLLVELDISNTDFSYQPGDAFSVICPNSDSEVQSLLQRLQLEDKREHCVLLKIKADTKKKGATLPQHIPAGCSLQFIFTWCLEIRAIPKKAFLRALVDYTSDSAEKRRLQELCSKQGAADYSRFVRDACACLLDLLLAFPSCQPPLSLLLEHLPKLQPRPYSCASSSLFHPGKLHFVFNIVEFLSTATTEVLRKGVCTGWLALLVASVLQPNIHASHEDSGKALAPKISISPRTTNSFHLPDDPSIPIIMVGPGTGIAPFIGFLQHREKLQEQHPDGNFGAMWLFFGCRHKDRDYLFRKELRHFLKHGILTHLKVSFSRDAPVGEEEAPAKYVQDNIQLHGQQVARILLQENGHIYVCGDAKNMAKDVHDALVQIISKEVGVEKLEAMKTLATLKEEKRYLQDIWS
How it was run: (§1)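 Recombinant wild-type or A129T MSR, 30-50 µM by Bradford and A454, was dialysed overnight against 50 mM Tris-HCl pH 7.5, filtered and degassed. NADP+ (500-850 µM) in the syringe was injected stepwise at 300 s intervals. Heats were corrected for dilution using post-saturation injections and fitted to a single-site model for KA and ΔH°. Runs were done in duplicate or triplicate.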

[2] = molecular target: T2, methionine synthase reductase (MSR), human, I22/S175 background (Homo sapiens, UniProt Q9UBK8, A129T); experiment: isothermal titration calorimetry; format: binding
T2 sequence (Q9UBK8 1-698 A129T): T1 sequence (Q9UBK8 1-698) with A129T
How it was run: as §1

purified protein = substrate: NC(=O)C1=CN([C@@H]2O[C@H](COP(=O)(O)OP(=O)(O)OC[C@H]3O[C@@H](n4cnc5c(N)ncnc54)[C@H](OP(=O)(O)O)[C@@H]3O)[C@@H](O)[C@H]2O)C=CC1; experiment: purified protein; format: biochemical, Homo sapiens; settings: cytochrome c as acceptor, 50 mM Tris pH 7.5, 37°C

- Kd [1]: 54 ± 5.3 µM
- Kd [2]: 32 ± 2.9 µM
Molecule: NC(=O)c1ccc[n+]([C@@H]2O[C@H](COP(=O)(O)OP(=O)(O)OC[C@H]3O[C@@H](n4cnc5c(N)ncnc54)[C@H](OP(=O)(O)O)[C@@H]3O)[C@@H](O)[C@H]2O)c1 [NADP^+]

B1: methionine synthase reductase (MSR), human, I22/S175 background (Homo sapiens; A129T) (protein)
chain: T1 sequence (Q9UBK8 1-698) with A129T
- Km (purified protein): 2.8 µM
